Measured values taken from ChEMBL document CHEMBL2440010, “Click chemistry based synthesis of dopamine D4 selective receptor ligands for the selection of potential PET tracers” (Bioorg Med Chem Lett, 2013).
The source made the active and inactive calls. The calls are words filed in the database; no cut-off is given here.

Legend:
[1] = Displacement of [3H]ketanserin from 5-HT2 in pig cerebral cortex; format: tissue-based, Sus scrofa
[2] = Displacement of [3H]WAY100635 from 5-HT1A in pig cerebral cortex; format: tissue-based, Sus scrofa
Summary of the method: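 Porcine cortical membranes were used with selective radioligands: [3H]WAY100635 for 5-HT1A, [3H]ketanserin for 5-HT2 and [3H]prazosin for α1. Ki values were taken from two to four independent experiments, each run in triplicate.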

D(1A) dopamine receptor = D(1A) dopamine receptor (Sus scrofa, UniProt P50130); assay: Displacement of [3H]SCH23390 from D1 receptor in pig striatal membrane; format: cell membranes, Striatum
Summary of the method: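 D1 binding on porcine striatal membrane preparations, displacing the D1-selective antagonist [3H]SCH23390. Ki values were taken from two to four independent experiments, each run in triplicate.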

D(3) dopamine receptor = D(3) dopamine receptor (Homo sapiens, UniProt P35462); assay: Displacement of [3H]spiperone from human D3 receptor expressed in CHO cells; format: cell-based
Summary of the method: (§1)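 Competition binding against [3H]spiperone on cloned human receptors (D2long, D2short, D3, D4.4) stably expressed in CHO cells. Ki values were taken from two to four independent experiments, each run in triplicate.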

D(2) dopamine receptor [3] = target: T1, D(2) dopamine receptor (Homo sapiens, UniProt P14416); assay: Displacement of [3H]spiperone from human D2short receptor expressed in CHO cells; format: cell-based; summary of the method: as §1
D(2) dopamine receptor [4] = target: T1, D(2) dopamine receptor; assay: Displacement of [3H]spiperone from human D2long receptor expressed in CHO cells; format: cell-based; summary of the method: as §1
D(4) dopamine receptor = target: T2, D(4) dopamine receptor (Homo sapiens, UniProt P21917); assay: Displacement of [3H]spiperone from human D4.4 receptor expressed in CHO cells; format: cell-based; summary of the method: as §1
T2 sequence (P21917 whole entry): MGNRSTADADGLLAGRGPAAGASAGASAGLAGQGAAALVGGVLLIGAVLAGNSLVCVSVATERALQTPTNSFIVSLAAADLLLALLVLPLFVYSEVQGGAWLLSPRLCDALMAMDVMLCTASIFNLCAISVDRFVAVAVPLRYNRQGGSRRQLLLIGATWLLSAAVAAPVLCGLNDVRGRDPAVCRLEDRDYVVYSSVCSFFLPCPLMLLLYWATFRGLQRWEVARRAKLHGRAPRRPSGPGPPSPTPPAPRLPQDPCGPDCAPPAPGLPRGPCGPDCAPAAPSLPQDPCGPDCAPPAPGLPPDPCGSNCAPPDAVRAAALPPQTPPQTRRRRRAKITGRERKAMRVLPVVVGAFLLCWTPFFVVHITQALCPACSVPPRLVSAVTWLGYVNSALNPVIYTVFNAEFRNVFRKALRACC

[5] = target: T3, D(4) dopamine receptor (Homo sapiens) (UniProt P21917); assay: Partial agonist activity at human D4.4 receptor expressed in CHO10001 cells assessed as [3H]thymidine incorporation preincubated at 63 nM for 20 hrs before [3H]thymidine addition by mitogenesis assay; format: cell-based
T3 sequence (whole entry): T2 sequence (P21917 whole entry)

[6] = target: T3, D(4) dopamine receptor (Homo sapiens); assay: Antagonist activity at human D4.4 receptor expressed in CHO10001 cells assessed as [3H]thymidine incorporation preincubated at 63 nM for 20 hrs before [3H]thymidine addition by mitogenesis assay; format: cell-based

Sequence of D(1A) dopamine receptor (P50130 whole entry): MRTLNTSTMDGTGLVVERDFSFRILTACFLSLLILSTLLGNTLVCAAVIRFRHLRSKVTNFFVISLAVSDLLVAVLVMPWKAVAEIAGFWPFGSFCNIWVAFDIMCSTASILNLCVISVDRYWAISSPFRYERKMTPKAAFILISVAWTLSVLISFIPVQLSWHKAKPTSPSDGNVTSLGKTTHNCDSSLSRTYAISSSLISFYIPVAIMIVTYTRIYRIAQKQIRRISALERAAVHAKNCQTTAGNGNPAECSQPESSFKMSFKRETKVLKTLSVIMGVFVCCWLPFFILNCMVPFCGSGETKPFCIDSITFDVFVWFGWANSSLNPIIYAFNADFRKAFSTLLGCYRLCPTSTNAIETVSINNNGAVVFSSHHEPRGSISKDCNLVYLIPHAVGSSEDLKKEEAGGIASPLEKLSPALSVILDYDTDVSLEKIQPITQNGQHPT
Sequence of D(3) dopamine receptor (P35462 whole entry): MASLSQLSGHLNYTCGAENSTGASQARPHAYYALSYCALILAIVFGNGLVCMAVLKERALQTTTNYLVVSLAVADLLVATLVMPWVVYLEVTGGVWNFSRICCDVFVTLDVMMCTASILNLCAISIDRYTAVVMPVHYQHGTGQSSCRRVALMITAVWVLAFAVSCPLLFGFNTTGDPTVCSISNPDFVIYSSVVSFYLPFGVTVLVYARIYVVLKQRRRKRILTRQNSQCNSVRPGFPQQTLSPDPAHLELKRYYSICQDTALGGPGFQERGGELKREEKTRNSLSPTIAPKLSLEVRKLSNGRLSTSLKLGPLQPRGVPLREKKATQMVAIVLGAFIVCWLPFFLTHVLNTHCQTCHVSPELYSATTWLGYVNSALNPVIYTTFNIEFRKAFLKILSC
T1 sequence (P14416 whole entry): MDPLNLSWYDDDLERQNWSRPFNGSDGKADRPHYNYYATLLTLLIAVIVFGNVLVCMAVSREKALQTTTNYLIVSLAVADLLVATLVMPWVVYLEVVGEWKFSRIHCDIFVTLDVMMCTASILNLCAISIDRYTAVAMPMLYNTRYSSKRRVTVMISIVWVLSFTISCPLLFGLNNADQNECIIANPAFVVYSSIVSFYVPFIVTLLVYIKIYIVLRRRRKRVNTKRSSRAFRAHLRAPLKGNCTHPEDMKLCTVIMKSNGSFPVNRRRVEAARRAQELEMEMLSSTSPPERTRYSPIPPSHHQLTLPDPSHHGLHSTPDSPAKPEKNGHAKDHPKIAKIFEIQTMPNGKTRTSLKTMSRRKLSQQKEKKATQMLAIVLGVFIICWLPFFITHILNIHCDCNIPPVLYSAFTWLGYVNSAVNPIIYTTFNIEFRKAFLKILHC

SMILES | Ki [1] [nM] | Ki [2] [nM] | Ki (D(1A) dopamine receptor) [nM] | Ki (D(3) dopamine receptor) [nM] | Ki (D(2) dopamine receptor [3]) [nM] | Ki (D(2) dopamine receptor [4]) [nM] | Ki (D(4) dopamine receptor) [nM] | Activity [5] [%] | Activity [6]
COc1ccccc1N1CCN(Cc2cn(CCOCCOCCOCCF)nn2)CC1 | 18000 | 770 | 60000 | 7600 | 4700 | 8300 | 680 |  | 
COc1ccccc1N1CCN(Cc2cn(-c3ccc(OCCCOCCF)cc3)nn2)CC1 | 9000 | 480 | 3600 | 2900 | 770 | 440 | 16 |  | 
COc1ccccc1N1CCN(Cc2cn(-c3ccc(OCCOCCOCCF)cc3)nn2)CC1 | 8200 | 560 | 43000 | 200 | 2900 | 2700 | 100 |  | 
COc1ccccc1N1CCN(Cc2cn(-c3ccc(OCCF)cc3)nn2)CC1 | 10000 | 420 | 45000 | 17000 | 18000 | 1600 | 14 | 27 | 
COc1ccccc1N1CCN(Cc2cn(-c3ccc(OCCCF)cc3)nn2)CC1 |  | 420 | 38000 | 2800 | 520 | 340 | 5.1 |  | Active
COc1ccccc1N1CCN(Cc2cn(CCOCCOCCF)nn2)CC1 | 23000 | 870 | 30000 | 5100 | 3400 | 7700 | 150 |  | 

The next lines start with the values.

Ki [1] [nM] | Ki [2] [nM] | Ki (D(1A) dopamine receptor) [nM] | Ki (D(3) dopamine receptor) [nM] | Ki (D(2) dopamine receptor [3]) [nM] | Ki (D(2) dopamine receptor [4]) [nM] | Ki (D(4) dopamine receptor) [nM] | Activity [5] [%] | Activity [6] | SMILES
7800 | 650 | 16000 | 5700 | 1500 | 4100 | 32 |  |  | COc1ccccc1N1CCN(Cc2cn(-c3ccc(OCCCOC4O[C@H](CO)[C@@H](O)[C@H](O)[C@H]4F)cc3)nn2)CC1 (stereo not given in full)
38000 | 12000 | 54000 | 17000 | 42000 | 23000 | 500 |  |  | COc1ccccc1N1CCN(Cc2cn([C@@H]3O[C@H](CO)[C@@H](O)[C@H](O)[C@H]3F)nn2)CC1
6400 | 54 | 26000 | 800 | 560 | 460 | 20 |  |  | COc1ccccc1N1CCN(Cc2cn(CCCCCCF)nn2)CC1
27000 | 240 |  | 1700 | 750 | 1600 | 23 |  |  | COc1ccccc1N1CCN(Cc2cn(CCOCCF)nn2)CC1
 | 18000 | 77000 |  | 51000 | 24000 | 340 |  |  | COc1ccccc1N1CCN(Cc2cn([C@@H]3O[C@H](CF)[C@@H](O)[C@H](O)[C@H]3O)nn2)CC1
